# Reference: ChEMBL document CHEMBL1128218, “New alpha-thiol dipeptide dual inhibitors of angiotensin-I converting enzyme and neutral endopeptidase EC 3.4.24.11” (J Med Chem, 1995)
# Tests used:
# [1] = biological target: T1, Angiotensin-converting enzyme (Rattus norvegicus) (UniProt P47820); assay: Evaluation of plasma inhibition of Angiotensin I converting enzyme activity in conscious rat 2 hours after intravenous administration at a dose of 10 mg/kg; type: functional, organism-based; design: dose 10 mg/kg
# T1 sequence (whole entry): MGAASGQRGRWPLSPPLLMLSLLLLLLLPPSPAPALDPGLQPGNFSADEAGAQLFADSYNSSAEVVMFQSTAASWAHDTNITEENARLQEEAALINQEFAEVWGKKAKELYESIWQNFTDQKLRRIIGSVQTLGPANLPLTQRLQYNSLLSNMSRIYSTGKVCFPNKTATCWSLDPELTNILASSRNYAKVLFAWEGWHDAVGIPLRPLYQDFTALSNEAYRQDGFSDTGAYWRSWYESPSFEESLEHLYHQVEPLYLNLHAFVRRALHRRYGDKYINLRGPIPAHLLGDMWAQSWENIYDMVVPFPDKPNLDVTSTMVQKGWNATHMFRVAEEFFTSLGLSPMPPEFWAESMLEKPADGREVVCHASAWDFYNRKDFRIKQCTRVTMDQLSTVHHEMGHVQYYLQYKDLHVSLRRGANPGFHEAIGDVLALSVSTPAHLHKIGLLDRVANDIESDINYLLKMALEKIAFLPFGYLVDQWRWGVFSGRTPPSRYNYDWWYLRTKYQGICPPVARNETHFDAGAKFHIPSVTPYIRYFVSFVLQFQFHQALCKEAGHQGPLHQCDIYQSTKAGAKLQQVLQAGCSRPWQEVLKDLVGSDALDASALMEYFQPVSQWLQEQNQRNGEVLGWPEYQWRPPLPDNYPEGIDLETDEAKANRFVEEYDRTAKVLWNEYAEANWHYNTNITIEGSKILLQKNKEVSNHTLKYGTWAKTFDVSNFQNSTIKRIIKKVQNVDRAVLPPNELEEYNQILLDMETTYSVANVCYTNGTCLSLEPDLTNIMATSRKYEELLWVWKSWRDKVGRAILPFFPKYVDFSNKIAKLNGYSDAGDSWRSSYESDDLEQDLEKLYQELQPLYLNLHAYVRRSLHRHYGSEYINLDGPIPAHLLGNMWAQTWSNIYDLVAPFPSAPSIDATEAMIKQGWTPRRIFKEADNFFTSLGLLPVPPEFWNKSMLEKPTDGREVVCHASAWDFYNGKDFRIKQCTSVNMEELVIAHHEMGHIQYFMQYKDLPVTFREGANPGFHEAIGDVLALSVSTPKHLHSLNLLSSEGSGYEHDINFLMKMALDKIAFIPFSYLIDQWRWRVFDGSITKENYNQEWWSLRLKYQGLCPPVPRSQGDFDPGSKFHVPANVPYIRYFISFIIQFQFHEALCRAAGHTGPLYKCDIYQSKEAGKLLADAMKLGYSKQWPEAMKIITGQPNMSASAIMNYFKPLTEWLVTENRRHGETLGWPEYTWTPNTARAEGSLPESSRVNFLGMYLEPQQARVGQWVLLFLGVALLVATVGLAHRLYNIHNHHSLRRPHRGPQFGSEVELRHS
# Method in brief: (§1)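 Male conscious normotensive Sprague-Dawley rats (275-390 g) fitted the day before with femoral arterial and venous catheters under methohexital anesthesia. Three angiotensin-I challenges (300 ng/kg iv) given as baseline. Compound given iv, ia or po (12.3 mg/kg po dose in 3% cornstarch at 1 mg/mL), then AI challenges repeated at set times. Pressor response compared with the mean baseline response and expressed as % inhibition.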
# [2] = biological target: T1, Angiotensin-converting enzyme (Rattus norvegicus); assay: Evaluation of plasma inhibition of Angiotensin I converting enzyme activity in conscious rat 1 hour after intravenous administration at a dose of 10 mg/kg; type: functional, organism-based; design: dose 10 mg/kg; method in brief: as §1
# Neprilysin = biological target: T2, Neprilysin (Rattus norvegicus, UniProt P07861); assay: Evaluation of in vitro inhibitory activity against Neutral endopeptidase
# T2 sequence (P07861 whole entry): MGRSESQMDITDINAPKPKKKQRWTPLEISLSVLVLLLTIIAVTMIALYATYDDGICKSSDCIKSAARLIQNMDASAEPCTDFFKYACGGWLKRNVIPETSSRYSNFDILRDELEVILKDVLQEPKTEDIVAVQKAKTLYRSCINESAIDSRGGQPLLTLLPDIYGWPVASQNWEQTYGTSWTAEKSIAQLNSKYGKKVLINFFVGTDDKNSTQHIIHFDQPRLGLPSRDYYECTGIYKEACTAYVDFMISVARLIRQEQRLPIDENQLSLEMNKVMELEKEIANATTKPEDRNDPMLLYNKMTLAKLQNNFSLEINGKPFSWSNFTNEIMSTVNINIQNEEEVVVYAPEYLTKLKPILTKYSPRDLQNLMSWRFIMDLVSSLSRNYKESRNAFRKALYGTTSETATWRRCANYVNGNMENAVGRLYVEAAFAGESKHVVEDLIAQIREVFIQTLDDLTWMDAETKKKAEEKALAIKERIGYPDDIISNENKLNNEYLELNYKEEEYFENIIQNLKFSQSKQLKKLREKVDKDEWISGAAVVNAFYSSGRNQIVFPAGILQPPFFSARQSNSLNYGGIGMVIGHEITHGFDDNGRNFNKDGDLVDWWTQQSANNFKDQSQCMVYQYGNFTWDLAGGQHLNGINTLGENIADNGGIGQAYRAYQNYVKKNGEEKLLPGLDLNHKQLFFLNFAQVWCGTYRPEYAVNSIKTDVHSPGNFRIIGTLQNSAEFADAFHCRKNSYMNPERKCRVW
# Method in brief: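 Rat kidney cortex membrane homogenate (4.2 μg protein) preincubated 10 min at 25 °C with increasing inhibitor concentrations. Then 500 μM GAAP (final) in 50 mM Tris pH 7.4 with leucine aminopeptidase M, 25 min at 25 °C. Done in duplicate; IC50 from curves of seven points near the IC50.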
# [3] = biological target: T1, Angiotensin-converting enzyme (Rattus norvegicus); assay: Evaluation of plasma inhibition of Angiotensin I converting enzyme activity in conscious rat 4 hours after intravenous administration at a dose of 10 mg/kg; type: functional, organism-based; design: dose 10 mg/kg; method in brief: as §1
Compound,inhibition [1] [%],inhibition [2] [%],IC50 (Neprilysin) [nM],inhibition [3] [%]
CC(C)[C@H](S)C(=O)NC(C)(C)C(=O)N[C@@H](Cc1ccc(O)cc1)C(=O)O,81,88,9.2,69
CC(C)[C@H](S)C(=O)NC1(C(=O)N[C@@H](Cc2ccc(O)cc2)C(=O)O)Cc2ccccc2C1,59,86,25,24
O=C(CS)NC1(C(=O)N[C@@H](Cc2ccc(O)cc2)C(=O)O)CCCC1,15,44,15,7
CC(C)[C@H](S)C(=O)NC1(C(=O)N[C@@H](Cc2ccc(O)cc2)C(=O)O)CCCC1,91,90,1.5,83
CC(C)[C@H](S)C(=O)NC1(C(=O)N[C@@H](Cc2ccccn2)C(=O)O)CCCC1,52,73,3,28
CC(C)[C@H](S)C(=O)NC1(C(=O)N[C@@H](Cc2cccs2)C(=O)O)CCCC1,68,79,1.5,44

# More lines, in order of falling IC50 (Neprilysin), values ahead:
inhibition [1] [%],inhibition [2] [%],IC50 (Neprilysin) [nM],inhibition [3] [%],Compound
27,43,6.4,4,CC(C)[C@H](S)C(=O)NC1(C(=O)N[C@@H](Cc2ccc(O)cc2)C(=O)O)CCOCC1
43,91,5,30,CC(C)[C@H](S)C(=O)NC1(C(=O)N[C@@H](Cc2ccc(O)cc2)C(=O)O)CC1
75,86,3,43,O=C(O)[C@H](Cc1ccc(O)cc1)NC(=O)C1(NC(=O)[C@@H](S)Cc2ccccc2)CCCC1
100,97,2.6,87,CC(C)[C@H](S)C(=O)NC1(C(=O)N[C@@H](Cc2ccsc2)C(=O)O)CCCC1
92,98,2.1,86,CC(C)[C@H](S)C(=O)NC1(C(=O)N[C@@H](Cc2c[nH]c3ccccc23)C(=O)O)CCCC1
80,85,1.8,38,CC(C)[C@H](S)C(=O)NC1(C(=O)N[C@@H](Cc2ccc(F)cc2)C(=O)O)CCCC1
69,72,1.2,79,CC(C)[C@H](S)C(=O)NC1(C(=O)N[C@@H](CCc2ccccc2)C(=O)O)CCCC1
